# Reference: PubChem BioAssay
# Calls of active or inactive are those of the source.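 The calls were made as follows, unless noted: active = viability at or under a set limit in both replicates, limit being median viability minus 3 SD (cut at about 48% in these data, passing the limit was not always enough); inconclusive = at or under the limit in just one replicate; inactive = at or above the limit in both replicates.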
# How the values were obtained:
# [1] = reduced viability of SK-BR-3 breast cancer cells – cell-based, 24 h, human, pilot screen (AID 572;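 active = viability at or below 10% of carrier control in both of two separate runs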;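 also: compound exposure lasted between 18 and 24 h rather than exactly 24 h; 100% = carrier-treated control wells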); conditions: SK-BR-3 viability, CellTiter-Glo luminescence, at 10 µM, stronger effect = lower value
# [2] = HUVEC growth inhibition – cell-based, human, primary screen (AID 575;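 active = viability at or below 30% in both replicate assays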;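 also: 100% = median of untreated cell wells with 0.1% DMSO on each plate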); conditions: HUVEC proliferation, CellTiter-Glo luminescence, 72 h; at 10 µM; stronger effect = lower value
# In short: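 Test system: primary human umbilical vein endothelial cells; medium: endothelial basal medium with 2% FBS plus growth supplements; dosing: 10 µM compound only; times: 72 h treatment at 37 °C; signal: CTG luminescence; read-out: % viability relative to median vehicle-well signal on each plate; control set: vehicle and MePR control wells; plate: 384-well, collagen-coated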
# [3] = H69AR cell proliferation blockers – human, duplicate replicates, primary screen (AID 580); conditions: H69AR lung tumor cells viability, ATP luminescence, 72 h; at 10 µM; stronger effect = lower value;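 also: 100% = mean luminescence of untreated wells and 0% = no signal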
# [4] = MRP1 drug-resistance reversers in H69AR cells – cell-based, doxorubicin co-treatment, pilot screen (AID 601;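 active = viability loss from added drug above about 55%, and viability with drug at most 40%, in both replicates, limit read from the data, passing the limit was not always enough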); conditions: CellTiter-Glo, 72 h, at 10 µM; for differential viability (reversal): stronger effect = higher value
# [5] = yeast transport mutant growth inhibition pilot in 384-well plates, post-Golgi transport modulator project (AID 636; in the data active = inhibition above about 31%); conditions: absorbance 615 nm, about 18 h, stronger effect = higher value
# [6] = growth suppression of yeast trafficking mutant, preliminary HTS, modulators of trafficking downstream of Golgi apparatus project, 1536-format plate, OD 615 nm (AID 637; in the data active = inhibition above about 30%); conditions: yeast transport mutant growth, absorbance 615 nm, 18 h; stronger effect = higher value
# [7] = H69AR cells + 2 uM doxorubicin, measured here: viability with 2 uM doxorubicin, stronger effect = lower value
# [8] = H69AR cells, compound alone cytotoxicity
SMILES,viability [1],viability [2],viability [3],differential viability (reversal) ([4]; H69AR cells + 2 uM doxorubicin),"viability [4, 7] [%]","viability [4, 8] [%]",inhibition [5],inhibition [6]
CCN(CC)CCNC(=O)c1cc(Cl)c(N)cc1OC,89% (inactive),85.9% (inactive),93.8% (inactive),-8.38% (inactive),102,93.8,-3.25% (inactive),-2.5% (inactive)
O=C(Cn1[nH]c(=O)c2ccccc2c1=O)OCC(=O)N1CCCc2ccccc21,90% (inactive),101% (inactive),102% (inactive),13.7% (inactive),88.7,102,-5.73% (inactive),-2.55% (inactive)
Cc1ccc(-c2nnc3c4ccccc4c(C)nn23)cc1S(=O)(=O)N1CCN(C)CC1,85% (inactive),78.6% (inactive),74% (inactive),-16.7% (inactive),90.7,74,-5.2% (inactive),1.15% (inactive)
CCCCC(=O)Nc1ccc(NC(=O)C2CC2)nc1,91% (inactive),108% (inactive),101% (inactive),-4.46% (inactive),106,101,-1.51% (inactive),-1.13% (inactive)
CCOc1ccc(NC(=O)CC2NCCNC2=O)cc1 (centres undefined),125% (inactive),108% (inactive),95.3% (inactive),2.51% (inactive),92.8,95.3,-5.95% (inactive),-2.36% (inactive)
CC1=C(C(=O)Nc2ccccc2C)C2(CCCC2)C(C(N)=O)C(=O)N1 (centres undefined),114% (inactive),81.7% (inactive),90% (inactive),1.6% (inactive),88.4,90,0.96% (inactive),0% (inactive)
CCc1nnc(SCc2cn3c(C)cc(C)nc3n2)n1N,96% (inactive),96.5% (inactive),108% (inactive),15.7% (inactive),92.2,108,-1.89% (inactive),-4.91% (inactive)
CCCN1Cc2cccc(C(=O)NC3CCCC3)c2C1=O,111% (inactive),91.5% (inactive),87.9% (inactive),5.09% (inactive),82.8,87.9,-7.47% (inactive),6.36% (inactive)
CCCCOc1ccc(C(=O)CCN2CCCCC2)cc1,121% (inactive),46% (inactive),66.1% (inactive),24.7% (inactive),41.4,66.1,-2.21% (inactive),6.17% (inactive)
COc1ccc(C/C(O)=C(\C#N)c2nc3ccccc3s2)cc1,86% (inactive),48.8% (inactive),83.1% (inactive),-8.21% (inactive),91.3,83.1,-2.93% (inactive),0.36% (inactive)
O=C(O)CCn1[nH]c(=O)ccc1=O,87% (inactive),102% (inactive),97.3% (inactive),3.97% (inactive),93.4,97.3,-2.05% (inactive),1.77% (inactive)
CCCc1ccccc1OCCNC(C)=O,103% (inactive),99.5% (inactive),102% (inactive),11.2% (inactive),90.4,102,-3.87% (inactive),0% (inactive)
Cc1ccc(CN2CCN(C(=O)C3CCC3)CC2)cc1,88% (inactive),102% (inactive),97% (inactive),4.13% (inactive),92.9,97,-8.49% (inactive),2.36% (inactive)
CS(=O)(=O)N(CC(=O)Nc1ccc2c(c1)OCO2)Cc1ccc(Cl)cc1,70% (inactive),88.5% (inactive),95% (inactive),-7.89% (inactive),103,95,-6.58% (inactive),2.73% (inactive)
C#CCSc1nc(-c2cccs2)ccc1C#N,91% (inactive),95.1% (inactive),71.4% (inactive),-22.5% (inactive),93.9,71.4,-0.96% (inactive),21.8% (inactive)
COC(=O)Nc1sccc1C(=O)Nc1sccc1C(=O)OC,62% (inactive),88.5% (inactive),52.2% (inactive),-13.8% (inactive),66,52.2,2.47% (inactive),-2.36% (inactive)
Cc1nc(NC(=O)C23CCC(C)(C(=O)O2)C3(C)C)sc1C (centres undefined),133% (inactive),107% (inactive),99.2% (inactive),13.9% (inactive),85.4,99.2,-2.99% (inactive),0.16% (inactive)
CCOc1ccc(NC(=O)COC(=O)Cn2cnnn2)cc1OCC,86% (inactive),106% (inactive),107% (inactive),-0.92% (inactive),108,107,1.23% (inactive),-0.36% (inactive)
COc1ccc(S(=O)(=O)NCCSCc2ccco2)cc1Cl,48% (inactive),102% (inactive),92.4% (inactive),1.13% (inactive),91.3,92.4,-6.3% (inactive),4% (inactive)
CC(=O)N1CN(C2CCCC2)Cc2c1sc1c2CCCC1,95% (inactive),103% (inactive),101% (inactive),-16% (inactive),117,101,-8.22% (inactive),0.36% (inactive)
Cc1cccc(-n2nnnc2SCc2csc(-c3ccccc3)n2)c1,95% (inactive),101% (inactive),93.9% (inactive),5.89% (inactive),88,93.9,6.44% (inactive),2.58% (inactive)
Cc1cc(/C=N\O)c(C)n1-c1ccncc1,120% (inactive),83.8% (inactive),91.4% (inactive),-5.03% (inactive),96.4,91.4,-7.26% (inactive),-0.32% (inactive)
Cc1cc(NCC2CCCO2)n2c(nc3ccccc32)c1C#N (centres undefined),79% (inactive),81.2% (inactive),71% (inactive),38.9% (inactive),32.1,71,-6.44% (inactive),1.61% (inactive)
